According to article PMC5470083 (Molecular imaging, 2016):
Like-named read-outs stand apart in the source and are kept apart here. Marks after values point to notes of the source that are not given here.

Tests used:
[1] = biological target: T1, tau (NFTs) (Homo sapiens, UniProt P10636); type: binding; details: 1 µmol/L compound, human AD slices, n = 3
Target sequence in this assay (P10636 623-708 limits assumed): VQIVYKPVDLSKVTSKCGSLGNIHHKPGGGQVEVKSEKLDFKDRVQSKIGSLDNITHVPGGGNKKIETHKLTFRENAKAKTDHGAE

[2] = biological target: Aβ fibrils; details: read-out: Ki for Aβ fibrils; reported values; ref [3],[13]; cited from earlier work
[3] = Biodistribution in normal NMRI mice; type: in vivo, mouse; details: for %ID/g Blood / %ID/g Bone / %ID/g Brain / %ID/g Cerebellum / %ID/g Cerebrum / %ID/g Heart / %ID/g Kidneys / %ID/g Liver / %ID/g Lungs / %ID/g Muscle / %ID/g Pancreas / %ID/g Spleen: iv
Procedure, shortened: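 Healthy male NMRI mice (30-40 g) under 2.5% isoflurane in O2 received about 0.9 MBq of 18F-labelled tracer by tail vein. They were decapitated at 2, 10, 30 and 60 min PI (n = 4/time point). Blood and organs were weighed and γ-counted. Blood, bone and muscle were taken as 7%, 12% and 40% of body mass. Blood clearance was calculated as the 2 min to 60 min activity ratio.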

[4] = Plasma radiometabolite analysis; type: in vivo, mouse; details: normal mice
Procedure, shortened: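 NMRI mice under isoflurane (2.5% in O2) received about 3.7 MBq of 18F-labelled tracer via a lateral tail vein. They were decapitated at 2, 10, 30 or 60 min PI (n = 3/time point). EDTA blood was kept on ice and spun at 2330 ×g for 10 min. Plasma (0.5 mL) was spiked with 10 µg authentic unlabelled compound and run on C18 HPLC. Fractions were γ-counted for % intact tracer, reported as mean ± SD.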

[5] = Perfused brain radiometabolite analysis; type: in vivo, mouse; details: normal mice
[6] = biological target: T1, tau (NFTs); type: binding
Target sequence in this assay (P10636 623-695 limits assumed): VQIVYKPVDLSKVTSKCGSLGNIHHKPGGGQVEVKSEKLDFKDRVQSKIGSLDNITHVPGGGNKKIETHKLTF

[7] = biological target: Aβ (Homo sapiens, UniProt P05067); assay: In vitro autoradiography binding inhibition of [11C]PiB on human AD brain slices
Chain of Aβ (P05067 672-711 limits assumed): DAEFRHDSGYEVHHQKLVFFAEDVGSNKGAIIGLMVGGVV

[8] = biological target: PHF tau (Homo sapiens, UniProt P10636); type: binding
Chain of PHF tau (P10636 623-695 limits assumed): as the sequence (P10636 623-695 limits assumed) above

[9] = biological target: amyloid plaques (Homo sapiens, UniProt P05067); type: binding
Chain of amyloid plaques (P05067 672-711 limits assumed): as the sequence (P05067 672-711 limits assumed) above

[10] = biological target: NFTs; details: autoradiography on human AD brain tissue sections; ref [8],[11]; cited from earlier work
[11] = read-out: % Block ± SD of tracer binding

CNc1ccc(-c2ccc3ccccc3n2)cc1 [BF-158, N-Methyl-4-(quinolin-2-yl)benzenamine]
% Block ± SD of tracer binding ([1]; tracer 40 nmol/L [18F]T808): 93 ± 0.0% | Ki [2]: > 5 µM

FCCC1CCN(c2ccn3c(n2)nc2ccccc23)CC1 [T808, 2-[4-(2-fluoroethyl)piperidin-1-yl]pyrimido[1,2-a]benzimidazole]
%ID/g Blood ([3]; blood, 2 min PI): 1.8 ± 0.1 %ID/g | 2/60 min activity ratio Blood (clearance from blood) ([3]; blood, 2 min to 60 min activity ratio): 2.7 | %ID/g Blood ([3]; blood, 10 min PI): 2.0 ± 0.2 %ID/g | %ID/g Blood ([3]; blood, 30 min PI): 1.5 ± 0.1 %ID/g | %ID/g Blood ([3]; blood, 60 min PI): 0.7 ± 0.1 %ID/g | %ID/g Bone ([3]; 2 min PI): 2.6 ± 0.6 %ID/g | %ID/g Bone ([3]; 10 min PI): 4.2 ± 0.6 %ID/g | %ID/g Bone ([3]; 60 min PI): 9.2 ± 6.1 %ID/g | %ID/g Brain ([3]; brain, 2 min PI): 4.9 ± 0.5 %ID/g | 2/60 min activity ratio Brain ([3]; brain, 2 min to 60 min activity ratio): 18.2 | %ID/g Brain ([3]; brain, 10 min PI): 0.9 ± 0.3 %ID/g | %ID/g Brain ([3]; brain, 30 min PI): 0.4 ± 0.0 %ID/g | %ID/g Brain ([3]; brain, 60 min PI): 0.3 ± 0.0 %ID/g | %ID/g Cerebellum ([3]; 2 min PI): 5.2 ± 0.5 %ID/g | %ID/g Cerebellum ([3]; 10 min PI): 1.0 ± 0.6 %ID/g | %ID/g Cerebellum ([3]; 30 min PI): 0.6 ± 0.1 %ID/g | %ID/g Cerebellum ([3]; 60 min PI): 0.5 ± 0.2 %ID/g | %ID/g Cerebrum ([3]; 2 min PI): 4.9 ± 0.5 %ID/g | %ID/g Cerebrum ([3]; 10 min PI): 1.0 ± 0.1 %ID/g | %ID/g Cerebrum ([3]; 30 min PI): 0.4 ± 0.0 %ID/g | %ID/g Cerebrum ([3]; 60 min PI): 0.2 ± 0.0 %ID/g | %ID/g Heart ([3]; 2 min PI): 3.2 ± 0.4 %ID/g | %ID/g Heart ([3]; 10 min PI): 2.3 ± 0.3 %ID/g | %ID/g Heart ([3]; 30 min PI): 1.7 ± 0.0 %ID/g | %ID/g Heart ([3]; 60 min PI): 0.8 ± 0.1 %ID/g | %ID/g Kidneys ([3]; 2 min PI): 26.3 ± 1.7 %ID/g | %ID/g Kidneys ([3]; 10 min PI): 12.7 ± 1.7 %ID/g | %ID/g Kidneys ([3]; 30 min PI): 9.2 ± 2.3 %ID/g | %ID/g Kidneys ([3]; 60 min PI): 3.6 ± 1.7 %ID/g | %ID/g Liver ([3]; 2 min PI): 11.8 ± 2.4 %ID/g | %ID/g Liver ([3]; 10 min PI): 15.1 ± 1.6 %ID/g | %ID/g Liver ([3]; 30 min PI): 8.3 ± 1.2 %ID/g | %ID/g Liver ([3]; 60 min PI): 4.2 ± 0.7 %ID/g | %ID/g Lungs ([3]; 2 min PI): 4.8 ± 0.6 %ID/g | %ID/g Lungs ([3]; 10 min PI): 3.0 ± 0.3 %ID/g | %ID/g Lungs ([3]; 30 min PI): 1.8 ± 0.2 %ID/g | %ID/g Lungs ([3]; 60 min PI): 0.9 ± 0.2 %ID/g | %ID/g Muscle ([3]; 2 min PI): 1.5 ± 0.5 %ID/g | %ID/g Muscle ([3]; 10 min PI): 1.0 ± 0.2 %ID/g | %ID/g Muscle ([3]; 30 min PI): 0.8 ± 0.1 %ID/g | %ID/g Muscle ([3]; 60 min PI): 3.5 ± 5.5 %ID/g | %ID/g Pancreas ([3]; 2 min PI): 7.3 ± 2.4 %ID/g | %ID/g Pancreas ([3]; 10 min PI): 4.0 ± 2.0 %ID/g | %ID/g Pancreas ([3]; 30 min PI): 2.2 ± 0.5 %ID/g | %ID/g Pancreas ([3]; 60 min PI): 1.2 ± 0.3 %ID/g | %ID/g Spleen ([3]; 2 min PI): 16.6 ± 6.7 %ID/g | %ID/g Spleen ([3]; 10 min PI): 4.9 ± 0.6 %ID/g | %ID/g Spleen ([3]; 30 min PI): 2.4 ± 0.4 %ID/g | %ID/g Spleen ([3]; 60 min PI): 1.3 ± 0.3 %ID/g | Mean % ± SD of intact tracer, plasma ([4]; 2 min after injection, n = 3): 65 ± 8% | Mean % ± SD of intact tracer, plasma ([4]; 2 min after injection, n = 3, listed as [^18F]T808): 65% | Mean % ± SD of intact tracer, plasma ([4]; 10 min after injection, n = 3): 34 ± 3% | Mean % ± SD of intact tracer, plasma ([4]; 30 min after injection, n = 3): 29 ± 3% | Mean % ± SD of intact tracer, plasma ([4]; 30 min after injection, n = 3, listed as [^18F]T808): 29% | Mean % ± SD of intact tracer, plasma ([4]; 60 min after injection, n = 3): 26 ± 12% | Mean % ± SD of intact tracer, perfused brain ([5]; 10 min after injection, n = 3): 88 ± 2% | Mean % ± SD of intact tracer, perfused brain ([5]; 10 min after injection, n = 3, listed as [^18F]T808): 88% | Mean % ± SD of intact tracer, perfused brain ([5]; 60 min after injection, n = 3): 34 ± 10% | Mean % ± SD of intact tracer, perfused brain ([5]; 60 min after injection, n = 3, listed as [^18F]T808): 34% | % Block ± SD of tracer binding ([1]; tracer 7 nmol/L [18F]T808): 89 ± 0.0% | % Block ± SD of tracer binding ([6]; 1 µmol/L compound, tracer 28 nmol/L [18F]T807, human AD slices, n = 3): 90 ± 10^b % | inhibition at 1 µM [6, 11]: 90% | % Block ± SD of tracer binding ([7]; 1 µmol/L compound, tracer 66 nmol/L [11C]PiB, human AD slices, n = 3): 17 ± 0.0% | inhibition at 1 µM [7, 11]: 17% | inhibition at 1 µM ([7]; read-out: Inhibition of [11C]PiB binding, summary statements): < 17% | Ki [8]: 0.0094 µM | Ki [9]: > 4.4 µM | Kd [10]: 0.022 µM | fold higher binding affinity for NFTs over Aβ [10]: 27 fold
